The record followed here is ChEMBL document CHEMBL4052624, “Metallo-β-lactamase inhibitors by bioisosteric replacement: Preparation, activity and binding” (Eur J Med Chem, 2017).

Series [1] has as its target T1, Beta-lactamase VIM-2 (Pseudomonas aeruginosa, UniProt Q9K2N0). As to the kind of experiment: Inhibition of Pseudomonas aeruginosa VIM-2 expressed in Escherichia coli NCB326-1B2 using nitrocefin as substrate after 5 mins by spectrophotometric analysis.
For series [2], the target named is T1, Beta-lactamase VIM-2. As to the kind of experiment: Inhibition of Pseudomonas aeruginosa 301-5473 6His-tagged VIM-2 (V27 to E268 residues) expressed in Escherichia coli BL21 Star(DE3) pLysS using nitrocefin as substrate preincubated for 5 mins followed by substrate addition by spectrophotometric analysis. The method, boiled down:
(§1)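 Purified VIM-2 and GIM-1 were each used at 10 nM in 50 mM HEPES pH 7.2 with ZnCl₂ and BSA. Each enzyme was preincubated with inhibitor at 25 °C for 5 min, using sixteen concentrations in a 2-fold series. Nitrocefin was then added and the absorbance rise at 482 nm was read. Initial velocities, measured in triplicate, were fitted to log[inhibitor] vs response curves to give IC50. Line 3 is the ratio of the two IC50s.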

Series [3] can be described thus: Inhibition of Klebsiella pneumoniae 6His-tagged NDM1 (G36 to R280 residues) expressed in Escherichia coli BL21 Star(DE3) pLysS using imipenem as substrate preincubated for 5 mins followed by substrate addition by spectrophotometric analysis. The conditions noted are these: read-out: IC50. The method, boiled down:
(§2)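 His-tagged enzyme, TEV-cleaved, ~95% pure by SDS-PAGE. 10 nM enzyme with 16 inhibitor concentrations in a 2-fold series, in 50 mM HEPES pH 7.2 with ZnCl2 and BSA, preincubated 5 min at 25 °C. Then 100 µM substrate added: imipenem for NDM-1 read at 260 nm, nitrocefin for GIM-1 read at 482 nm. Initial rates in triplicate, fitted to a log[inhibitor] dose–response curve for IC50.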

Series [4] addresses Beta-lactamase VIM-2 (Pseudomonas aeruginosa) (UniProt Q9K2N0). The series is described as follows: Inhibition of Pseudomonas aeruginosa 301-5473 VIM-2 expressed in Escherichia coli SNO3 whole cells using nitrocefin as substrate at 250 uM preincubated for 20 mins followed by substrate addition measured every min up to 60 mins by spectrophotometric analysis relative to control. The method, boiled down:
(§3)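 β-lactamase-negative E. coli SNO3 carrying blaVIM-2, blaGIM-1 or blaNDM-1 in pET26b(+). Hydrolysis of the reporter substrate followed as the initial slope over up to 60 min. Percent inhibition calculated from slopes relative to a no-inhibitor control; EDTA used as positive control.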

Another series concerns the target GIM-1 protein (Pseudomonas aeruginosa, UniProt Q704V1). The series is described as follows: Inhibition of Pseudomonas aeruginosa 6His-tagged GIM-1 (Q19 to D250 residues) expressed in Escherichia coli BL21 Star(DE3) pLysS using nitrocefin as substrate preincubated for 5 mins followed by substrate addition by spectrophotometric analysis. Conditions: read-out: IC50. The method, boiled down:
as §2

For series [5], the system named is Klebsiella pneumoniae. The series is described as follows: Inhibition of Klebsiella pneumoniae NDM1 expressed in Escherichia coli SNO3 whole cells using imipenem as substrate at 250 uM preincubated for 20 mins followed by substrate addition measured every min up to 60 mins by spectrophotometric analysis relative to control. The method, boiled down: as §3
The target in series [6] is GIM-1 protein (Pseudomonas aeruginosa) (UniProt Q704V1). The series is described as follows: Inhibition of Pseudomonas aeruginosa GIM-1 expressed in Escherichia coli SNO3 whole cells using nitrocefin as substrate at 250 uM preincubated for 20 mins followed by substrate addition measured every min up to 60 mins by spectrophotometric analysis relative to control. Summed up: as §3

The test system of the next series is Escherichia coli. The series is described as follows: Inhibition of VIM-29 in Escherichia coli 50639799 assessed as potentiation of meropenem-induced antimicrobial activity by measuring meropenem MIC at 125 uM after 20 hrs (reference value: 8 to 32 mg/L).
The test system of series [7] is Pseudomonas aeruginosa. The series is described as follows: Selectivity ratio of IC50 for Pseudomonas aeruginosa 301-5473 6His-tagged VIM-2 (V27 to E268 residues) expressed in Escherichia coli BL21 Star(DE3) pLysS to IC50 for Pseudomonas aeruginosa 6His-tagged GIM-1 (Q19 to D250 residues) expressed in Escherichia coli BL21 Star(DE3) pLysS. The method, boiled down:
as §1

Series [8] concerns the target Beta-lactamase VIM-2 (Pseudomonas aeruginosa) (UniProt Q9K2N0). As to the kind of experiment: Inhibition of VIM-2 in Pseudomonas aeruginosa K34-7 assessed as potentiation of meropenem-induced antimicrobial activity by measuring meropenem MIC at 125 uM after 20 hrs (reference value: 32 to 64 mg/L).
The subject of series [9] is Klebsiella pneumoniae. The series is described as follows: Inhibition of NDM-1 in Klebsiella pneumoniae K66-45 assessed as potentiation of meropenem-induced antimicrobial activity by measuring meropenem MIC at 125 uM after 20 hrs (reference value: 32 to 64 mg/L).
Series [10] relates to Pseudomonas aeruginosa. The series is described as follows: Growth inhibition of Pseudomonas aeruginosa K34-7 after 20 hrs.
For series [11], the system named is Klebsiella pneumoniae. As to the kind of experiment: Growth inhibition of Klebsiella pneumoniae K66-45 after 20 hrs.

Sequence of GIM-1 protein (Pseudomonas aeruginosa) (Q704V1 as listed by the source): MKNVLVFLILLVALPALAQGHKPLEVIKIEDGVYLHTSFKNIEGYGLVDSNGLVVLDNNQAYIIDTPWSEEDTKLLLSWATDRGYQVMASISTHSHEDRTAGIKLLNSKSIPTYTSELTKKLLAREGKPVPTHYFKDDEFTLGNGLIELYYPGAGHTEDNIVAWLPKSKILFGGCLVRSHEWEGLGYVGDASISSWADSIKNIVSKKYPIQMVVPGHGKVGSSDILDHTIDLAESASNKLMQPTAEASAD
Sequence of GIM-1 protein (Q704V1 whole entry, the tested form may be a part): as the sequence (Q704V1 as listed by the source) above

The term IC50 denotes the concentration needed to halve the response being measured. As for `O=C(O)C(CS)CCCCc1ccccc1` (stereo not given), the IC50 against Beta-lactamase VIM-2 [1] amounted to 1.1 µM; at Beta-lactamase VIM-2 [2], 2.9 µM; in [3], 56 µM.

A word on the inhibition: it is the drop in the measured response relative to a control, in per cent. High values mean a strong effect, low ones a weak effect. As to `CCOP(=O)(OCC)C(CS)CCc1ccccc1` (stereo not given), the inhibition in series [4] stood at 78%; with Klebsiella pneumoniae [5], 33%; in series [6], 64%. The IC50 on GIM-1 protein is 0.18 µM; against Beta-lactamase VIM-2 [2], 0.89 µM; in series [3], 2.2 µM. Further, the MIC is 8 µg/mL in the series on Escherichia coli; 32 µg/mL in [8]; 32 µg/mL with Klebsiella pneumoniae [9]; greater than 500 µg/mL with Pseudomonas aeruginosa [10]; greater than 500 µg/mL with Klebsiella pneumoniae [11]. Also, in the series on Pseudomonas aeruginosa [7], the Ratio IC50 was 5.
